Reference: the M2OR odorant receptor database

How the values were obtained:
Details in all cases: stereoisomer not certain
[1] = biological target: T1, UniProt Q8VGC6
T1 sequence (whole entry): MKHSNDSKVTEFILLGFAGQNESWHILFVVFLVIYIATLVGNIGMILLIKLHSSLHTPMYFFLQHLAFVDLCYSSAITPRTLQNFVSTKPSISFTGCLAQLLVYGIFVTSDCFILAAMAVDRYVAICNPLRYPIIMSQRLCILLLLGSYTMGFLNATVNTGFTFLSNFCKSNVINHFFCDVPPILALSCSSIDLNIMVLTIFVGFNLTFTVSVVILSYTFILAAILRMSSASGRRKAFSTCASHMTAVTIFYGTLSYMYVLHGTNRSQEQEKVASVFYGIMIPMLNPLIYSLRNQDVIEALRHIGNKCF
In short: (§1)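 Each entry records the cell line, G-protein, co-transfected protein and tags used. Methods varied with the source, often transient luciferase assays in mammalian cell lines. A receptor–molecule pair is called responsive (active) if the original authors judged its signal statistically different from baseline and non-responsive (inactive) otherwise.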

[2] = biological target: T2, UniProt Q8VGD7
T2 sequence (whole entry): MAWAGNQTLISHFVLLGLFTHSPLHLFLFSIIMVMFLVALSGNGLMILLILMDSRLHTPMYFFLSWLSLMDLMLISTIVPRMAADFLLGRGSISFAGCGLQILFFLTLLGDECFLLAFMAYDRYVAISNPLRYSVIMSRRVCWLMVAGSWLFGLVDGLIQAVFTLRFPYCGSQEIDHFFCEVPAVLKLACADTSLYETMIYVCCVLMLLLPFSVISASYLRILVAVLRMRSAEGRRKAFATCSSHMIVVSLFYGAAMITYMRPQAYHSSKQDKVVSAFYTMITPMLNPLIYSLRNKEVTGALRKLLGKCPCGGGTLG
In short: as §1

[3] = biological target: T3, UniProt Q8VGH1
T3 sequence (whole entry): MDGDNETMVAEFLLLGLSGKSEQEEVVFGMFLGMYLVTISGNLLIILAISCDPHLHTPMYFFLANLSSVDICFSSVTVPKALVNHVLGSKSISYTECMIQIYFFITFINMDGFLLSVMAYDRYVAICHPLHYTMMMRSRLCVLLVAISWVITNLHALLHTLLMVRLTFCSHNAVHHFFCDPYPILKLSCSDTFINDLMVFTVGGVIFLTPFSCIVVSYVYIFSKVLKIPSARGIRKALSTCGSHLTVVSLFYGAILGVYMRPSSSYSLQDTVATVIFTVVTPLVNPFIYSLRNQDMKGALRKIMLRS
In short: as §1

[4] = biological target: T4, UniProt Q8VGJ1
T4 sequence (whole entry): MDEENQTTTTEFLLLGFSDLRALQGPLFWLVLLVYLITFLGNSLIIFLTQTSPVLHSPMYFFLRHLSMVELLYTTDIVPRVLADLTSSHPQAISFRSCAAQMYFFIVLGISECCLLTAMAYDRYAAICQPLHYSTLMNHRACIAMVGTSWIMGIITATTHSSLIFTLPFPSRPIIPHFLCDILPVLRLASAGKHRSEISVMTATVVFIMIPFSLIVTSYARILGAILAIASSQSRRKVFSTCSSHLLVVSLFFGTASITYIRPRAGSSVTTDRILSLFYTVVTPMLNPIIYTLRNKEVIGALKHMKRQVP
In short: as §1

[5] = biological target: T5, UniProt Q8VGJ3
T5 sequence (whole entry): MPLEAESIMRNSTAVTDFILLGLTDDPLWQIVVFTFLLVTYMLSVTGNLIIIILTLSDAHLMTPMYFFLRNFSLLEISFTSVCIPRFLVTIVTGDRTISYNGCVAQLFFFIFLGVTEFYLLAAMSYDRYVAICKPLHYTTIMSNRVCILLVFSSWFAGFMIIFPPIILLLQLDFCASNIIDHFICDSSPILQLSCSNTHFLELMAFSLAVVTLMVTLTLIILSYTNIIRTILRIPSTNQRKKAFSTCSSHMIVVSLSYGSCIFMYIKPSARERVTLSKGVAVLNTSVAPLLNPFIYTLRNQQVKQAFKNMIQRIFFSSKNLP
In short: as §1

[6] = biological target: T6, UniProt Q8VGJ5
T6 sequence (whole entry): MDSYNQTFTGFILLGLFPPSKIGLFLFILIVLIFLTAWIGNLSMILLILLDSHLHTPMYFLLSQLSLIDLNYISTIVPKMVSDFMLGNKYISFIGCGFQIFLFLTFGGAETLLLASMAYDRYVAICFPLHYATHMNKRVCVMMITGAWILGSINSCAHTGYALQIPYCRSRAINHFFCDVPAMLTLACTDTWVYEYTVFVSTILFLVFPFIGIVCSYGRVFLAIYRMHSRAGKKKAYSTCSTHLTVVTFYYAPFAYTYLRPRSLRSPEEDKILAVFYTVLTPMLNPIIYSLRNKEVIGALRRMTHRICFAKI
In short: as §1

[7] = biological target: T7, UniProt Q8VGL0
T7 sequence (whole entry): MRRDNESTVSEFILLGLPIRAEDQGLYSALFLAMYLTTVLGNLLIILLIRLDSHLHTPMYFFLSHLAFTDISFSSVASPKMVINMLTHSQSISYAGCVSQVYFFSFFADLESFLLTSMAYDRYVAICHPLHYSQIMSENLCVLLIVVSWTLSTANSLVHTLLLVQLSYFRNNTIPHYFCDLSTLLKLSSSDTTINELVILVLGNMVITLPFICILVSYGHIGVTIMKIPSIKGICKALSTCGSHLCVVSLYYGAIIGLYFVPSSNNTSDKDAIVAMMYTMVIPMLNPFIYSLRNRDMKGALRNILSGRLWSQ
In short: as §1

[8] = biological target: T8, UniProt Q8VGL7
T8 sequence (whole entry): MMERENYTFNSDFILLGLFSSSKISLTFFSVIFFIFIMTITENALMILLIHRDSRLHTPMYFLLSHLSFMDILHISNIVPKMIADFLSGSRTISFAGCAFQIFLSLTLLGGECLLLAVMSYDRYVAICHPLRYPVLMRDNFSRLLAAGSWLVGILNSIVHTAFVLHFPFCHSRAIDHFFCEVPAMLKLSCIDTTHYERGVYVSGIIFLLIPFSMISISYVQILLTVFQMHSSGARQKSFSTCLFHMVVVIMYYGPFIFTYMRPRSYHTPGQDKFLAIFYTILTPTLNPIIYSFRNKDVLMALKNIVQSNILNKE
In short: as §1

[9] = biological target: T9, UniProt Q8VGM2
T9 sequence (whole entry): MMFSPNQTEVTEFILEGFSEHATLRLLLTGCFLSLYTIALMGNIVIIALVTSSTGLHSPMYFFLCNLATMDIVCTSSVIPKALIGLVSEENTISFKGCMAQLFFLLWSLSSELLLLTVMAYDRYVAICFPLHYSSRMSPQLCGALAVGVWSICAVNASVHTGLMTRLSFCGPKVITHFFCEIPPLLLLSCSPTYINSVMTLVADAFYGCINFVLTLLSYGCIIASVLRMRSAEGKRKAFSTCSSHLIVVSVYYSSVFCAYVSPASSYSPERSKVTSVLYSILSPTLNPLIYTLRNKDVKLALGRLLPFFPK
In short: as §1

[10] = biological target: T10, UniProt Q8VGP6
T10 sequence (whole entry): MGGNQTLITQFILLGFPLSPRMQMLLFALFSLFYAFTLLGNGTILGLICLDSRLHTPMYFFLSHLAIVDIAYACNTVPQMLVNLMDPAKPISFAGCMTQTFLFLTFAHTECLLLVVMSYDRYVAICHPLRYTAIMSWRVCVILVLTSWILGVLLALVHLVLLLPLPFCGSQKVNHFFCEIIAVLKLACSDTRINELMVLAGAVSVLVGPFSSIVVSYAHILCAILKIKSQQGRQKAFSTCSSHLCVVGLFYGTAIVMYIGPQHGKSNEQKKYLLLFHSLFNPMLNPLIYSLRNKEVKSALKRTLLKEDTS
In short: as §1

[11] = biological target: T11, UniProt Q8VGQ3
T11 sequence (whole entry): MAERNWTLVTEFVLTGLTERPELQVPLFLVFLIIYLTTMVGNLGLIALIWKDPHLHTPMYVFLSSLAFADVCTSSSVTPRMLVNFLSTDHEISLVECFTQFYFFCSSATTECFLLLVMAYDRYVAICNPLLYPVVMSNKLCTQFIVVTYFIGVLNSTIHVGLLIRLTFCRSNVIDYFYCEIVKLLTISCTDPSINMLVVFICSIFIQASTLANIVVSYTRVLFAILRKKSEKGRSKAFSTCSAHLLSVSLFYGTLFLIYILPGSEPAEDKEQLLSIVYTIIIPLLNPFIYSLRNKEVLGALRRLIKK
In short: as §1

[12] = biological target: T12, UniProt Q8VGT4
T12 sequence (whole entry): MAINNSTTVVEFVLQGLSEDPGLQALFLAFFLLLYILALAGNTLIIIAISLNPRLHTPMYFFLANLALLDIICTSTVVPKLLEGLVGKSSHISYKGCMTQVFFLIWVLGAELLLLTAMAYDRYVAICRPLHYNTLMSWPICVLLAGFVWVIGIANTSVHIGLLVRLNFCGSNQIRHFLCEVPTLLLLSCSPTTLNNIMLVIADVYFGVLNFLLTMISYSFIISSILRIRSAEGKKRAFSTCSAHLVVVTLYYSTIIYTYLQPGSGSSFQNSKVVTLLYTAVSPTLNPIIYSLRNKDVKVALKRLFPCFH
In short: as §1

[13] = biological target: T13, UniProt Q8VGU3
T13 sequence (whole entry): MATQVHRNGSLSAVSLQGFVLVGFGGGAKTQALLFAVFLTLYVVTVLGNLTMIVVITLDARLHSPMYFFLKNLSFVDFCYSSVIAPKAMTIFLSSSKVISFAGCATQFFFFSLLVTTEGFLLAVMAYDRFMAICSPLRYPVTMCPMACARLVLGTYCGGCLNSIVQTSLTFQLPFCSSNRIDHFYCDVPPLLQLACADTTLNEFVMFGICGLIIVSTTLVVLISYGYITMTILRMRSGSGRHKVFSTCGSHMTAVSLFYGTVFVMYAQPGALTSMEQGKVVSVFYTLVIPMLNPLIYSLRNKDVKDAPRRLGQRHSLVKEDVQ
In short: as §1

[14] = biological target: T14, UniProt Q8VGV1
T14 sequence (whole entry): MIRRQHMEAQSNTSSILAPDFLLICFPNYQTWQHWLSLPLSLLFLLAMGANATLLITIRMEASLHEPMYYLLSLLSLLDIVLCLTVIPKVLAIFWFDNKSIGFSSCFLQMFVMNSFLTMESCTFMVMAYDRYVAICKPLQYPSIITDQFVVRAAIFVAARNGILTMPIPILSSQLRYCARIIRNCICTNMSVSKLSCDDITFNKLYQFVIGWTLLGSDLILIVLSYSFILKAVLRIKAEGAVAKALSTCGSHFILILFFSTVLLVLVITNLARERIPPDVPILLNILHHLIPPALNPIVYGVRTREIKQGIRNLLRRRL
In short: as §1

[15] = biological target: T15, UniProt Q8VGV7
T15 sequence (whole entry): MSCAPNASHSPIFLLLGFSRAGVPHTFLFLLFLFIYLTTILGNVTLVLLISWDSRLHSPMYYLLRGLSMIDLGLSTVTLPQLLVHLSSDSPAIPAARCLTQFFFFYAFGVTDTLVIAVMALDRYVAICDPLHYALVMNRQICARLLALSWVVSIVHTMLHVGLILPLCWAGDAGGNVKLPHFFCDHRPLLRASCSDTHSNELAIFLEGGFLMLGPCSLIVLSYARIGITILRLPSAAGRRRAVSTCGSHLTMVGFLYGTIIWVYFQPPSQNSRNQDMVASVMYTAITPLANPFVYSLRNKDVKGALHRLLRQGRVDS
In short: as §1

[16] = biological target: T16, UniProt Q8VGX3
T16 sequence (whole entry): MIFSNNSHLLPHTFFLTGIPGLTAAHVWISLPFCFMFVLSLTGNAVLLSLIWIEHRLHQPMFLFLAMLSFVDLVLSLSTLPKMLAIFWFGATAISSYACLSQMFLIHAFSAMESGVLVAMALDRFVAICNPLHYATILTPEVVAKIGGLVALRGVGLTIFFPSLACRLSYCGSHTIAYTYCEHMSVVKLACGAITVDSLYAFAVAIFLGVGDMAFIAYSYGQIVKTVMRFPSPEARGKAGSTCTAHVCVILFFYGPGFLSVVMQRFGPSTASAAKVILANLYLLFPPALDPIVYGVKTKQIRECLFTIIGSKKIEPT
In short: as §1

[17] = biological target: T17, UniProt Q8VGX5
T17 sequence (whole entry): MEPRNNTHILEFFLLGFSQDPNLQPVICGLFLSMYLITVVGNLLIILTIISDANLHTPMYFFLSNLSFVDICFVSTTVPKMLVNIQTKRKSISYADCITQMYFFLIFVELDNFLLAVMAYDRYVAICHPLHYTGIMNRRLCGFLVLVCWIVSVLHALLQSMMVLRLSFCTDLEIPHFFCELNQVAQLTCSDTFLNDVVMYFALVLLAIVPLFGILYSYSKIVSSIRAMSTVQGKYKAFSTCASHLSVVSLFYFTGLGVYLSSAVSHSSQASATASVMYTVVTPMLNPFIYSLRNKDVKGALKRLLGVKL
In short: as §1

SMILES	odorant receptor agonist call [1]	odorant receptor agonist call [2]	odorant receptor agonist call [3]	odorant receptor agonist call [4]	odorant receptor agonist call [5]	odorant receptor agonist call [6]	odorant receptor agonist call [7]	odorant receptor agonist call [8]	odorant receptor agonist call [9]	odorant receptor agonist call [10]	odorant receptor agonist call [11]	odorant receptor agonist call [12]	odorant receptor agonist call [13]	odorant receptor agonist call [14]	odorant receptor agonist call [15]	odorant receptor agonist call [16]	odorant receptor agonist call [17]
CCCCCC1=C(C)CCC1=O	inactive	inactive	inactive	inactive	inactive	active	inactive	active	inactive	inactive	inactive	inactive	inactive	inactive	inactive	inactive	active
CCCCC(C)=O	inactive	inactive	inactive	inactive	inactive	active	inactive	inactive	inactive	inactive	inactive	inactive	inactive	inactive	inactive	inactive	inactive
